According to ChEMBL document CHEMBL1127020, “3-Quinolinecarboxamides. A series of novel orally-active antiherpetic agents” (1993):
Values after ≈ are worked out from the molar mass of the structure shown. Active and inactive are the calls of the source. The calls are words filed in the database; no cut-off is given here.

How the values were obtained:
[1] = system: Human alphaherpesvirus 2; test: (§1) In vitro minimum inhibitory concentration against herpes simplex virus-2 (HSV-2) by plaque-reduction assay in vero cells; format: functional
[2] = system: Human alphaherpesvirus 2; test: as §1; format: functional, organism-based
In short: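 Vero monolayers (2 days old, confluent; Hank's MEM + 5% inactivated FCS, 37 °C, 2% CO2) infected with ~80 PFU; after 1-h adsorption, overlay of M199/5% FCS with 1:150 human immune serum globulin plus serial 2-fold compound dilutions (1:200 from DMSO). 3 d incubation, glutaraldehyde fix, crystal violet stain, plaque count. MIC = lowest concentration giving 50% plaque reduction; mean of ≥2 experiments.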

[3] = system: Human alphaherpesvirus 2; test: In vitro maximum tolerated level against herpes simplex virus-2 (HSV-2) by plaque-reduction assay in vero cells; format: functional
[4] = system: Human alphaherpesvirus 2; test: In vivo maximum tolerated dose against herpes simplex virus-2 (HSV-2) by oral administration in female mice; format: functional

SMILES | MIC [1] [µg/mL] | MIC [2] | MTL [3] [µg/mL] | MTD [4] [mg/kg]
CCC(=O)c1c(O)c2ccc(-c3ccncc3)cc2n(-c2ccc(F)cc2)c1=O | > 100 |  |  | 
NC(=O)c1cn(-c2ccc(F)cc2)c2cc(Br)ccc2c1=O |  | inactive | 6.25 | 
CCn1cc(C(N)=O)c(=O)c2ccc(-c3ccccc3)cc21 |  | inactive | 50 | 
CCn1cc(C(N)=O)c(=O)c2ccc(-c3ccc(N)cc3)cc21 |  | inactive | 6.25 | 
CCn1cc(C(N)=O)c(=O)c2ccccc21 |  | inactive | 50 | 
CCn1cc(C(N)=O)c(=O)c2ccc(-c3cnc(C)s3)cc21 |  | inactive | >100 | 
NC(=O)c1c(O)c2ccc(-c3ccncc3)cc2n(-c2ccc(F)cc2)c1=O | 11 (≈ 29.3 µM) |  | >100 | 
CCn1cc(C#N)c(=O)c2ccc(-c3ccncc3)cc21 |  | inactive | 100 | 
CCn1cc(C(N)=O)c(=O)c2ccc(-c3ccc([N+](=O)[O-])cc3)cc21 |  | inactive | >100 | 
NC(=O)c1cnc2cc(-c3ccncc3)ccc2c1O |  | inactive | 12.5 | 
CCn1cc(C(N)=O)c(=O)c2ccc(F)cc21 |  | inactive | 50 | 
CCn1cc(C(N)=O)c(=O)c2ccc(N3CCN(C)CC3)cc21 |  | inactive | 50 | 
NC(=O)c1c(O)c2ccc(-c3ccncc3)cc2n2c1nc1ccccc12 |  |  | 0.4 | 
CCn1cc(C(=O)NCCO)c(=O)c2ccc(-c3ccncc3)cc21 |  | inactive | 25 | 
CCn1cc(C(N)=O)c(=O)c2ccc(I)cc21 |  | inactive | >100 | 
CCn1c(N)c(C(N)=O)c(=O)c2ccc(-c3ccncc3)cc21 | 9 (≈ 29.2 µM) |  | >12.5 | >100

SMILES | MIC [1] [µg/mL] | MIC [2] | MTL [3] [µg/mL] | MTD [4] [mg/kg]
CC(C)(C)c1ccc(-n2cc(C(N)=O)c(=O)c3ccc(-c4ccncc4)cc32)cc1 |  | inactive | >25 | 
CCn1cc(C(=O)NCCN(C)C)c(=O)c2ccc(-c3ccncc3)cc21 |  | inactive | >100 | 
NC(=O)c1cn(CCO)c2cc(-c3ccncc3)ccc2c1=O |  | inactive | 50 | 
CCn1cc(C(=O)NOC)c(=O)c2ccc(-c3ccncc3)cc21 |  | inactive | 25 | 
CCn1cc(C(N)=O)c(=O)c2ccc(-n3ccnc3)cc21 |  | inactive | 50 | 
NC(=O)c1csc2cc(-c3ccncc3)ccc2c1=O |  | inactive | >100 | 
CCn1cc(C(=O)N(C)C)c(=O)c2ccc(-c3ccncc3)cc21 |  | inactive | >100 | 
CCn1cc(C(N)=O)c(=O)c2ccc(Cl)cc21 |  | inactive | >100 | 
Oc1nc2c(O)c3ccc(-c4ccncc4)cc3n(-c3ccc(F)cc3)c-2n1 |  |  | >100 | 
CCn1cc(C(=O)O)c(=O)c2ccc(-c3ccncc3)cc21 [ROSOXACIN] |  | inactive | >200 | 
CCn1c(C)c(C(N)=O)c(=O)c2ccc(-c3ccncc3)cc21 |  | inactive | 50 | 
CCn1cc(C2=NCCN2)c(=O)c2ccc(-c3ccncc3)cc21 |  | inactive | >100 | 
NC(=O)c1cn(-c2ccc(F)cc2)c2cc(Cl)ccc2c1=O |  | inactive | >12.5 | 
CCCn1cc(C(N)=O)c(=O)c2ccc(-c3ccncc3)cc21 |  | inactive | 6.25 | 
CCn1cc(C(=O)NCCN)c(=O)c2ccc(-c3ccncc3)cc21 |  | inactive | >100 | 
CCn1cc(C2=NCCO2)c(=O)c2ccc(-c3ccncc3)cc21 |  | inactive | 12.5 | 
